Our source for the half-life, EC50 and CC50 values is ChEMBL document CHEMBL1137077, “Design, synthesis, anti-HIV activities, and metabolic stabilities of alkenyldiarylmethane (ADAM) non-nucleoside reverse transcriptase inhibitors” (J Med Chem, 2004).

A short description of series [1]: Half-life in rat plasma. Type of series: ADME.
Series [2] relates to Human immunodeficiency virus 1. The series can be described thus: Effective concentration required to inhibit cytopathicity of HIV-1(IIIB) in MT-4 cells. Type of series: functional, organism-based. The settings on record: Human immunodeficiency virus 1, MT4. A digest of the protocol:
(§1)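 MT-4 cells resuspended at 6 × 10⁵ cells/mL and infected with HIV-1 IIIB or HIV-2 ROD at 100–300 CCID₅₀, with compound added at infection. Serial 5-fold dilutions were run in triplicate. After 5 days, viability was read by MTT reduction at 540 and 690 nm using the median OD of three wells. EC₅₀ is the concentration giving 50% protection from viral cytopathic effect.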
A general note: Protection from cytopathic effect is a common read-out in antiviral testing.

In series [3] the test system is Human immunodeficiency virus 2. The series can be described thus: Effective concentration required to inhibit cytopathicity of HIV-2(ROD) in MT-4 cells. The class given is functional, organism-based. The following applies: mt4. A digest of the protocol: as §1
Series [4] has as its system MT4. The series can be described thus: Evaluated for cytotoxicity in mock-infected MT-4 cells. Type of series: functional. The settings on record: Homo sapiens. In a few lines: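 Exponentially growing MT-4 cells were resuspended at 6 × 10⁵ cells/mL in mock-infected wells alongside infected wells, with serial 5-fold compound dilutions run in triplicate. MTT viability was read after 5 days at 540 and 690 nm using the median OD of three wells. CC₅₀ is the concentration reducing OD₅₄₀ of mock-infected controls by 50%.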

Series [5] has as its system MT4. Briefly: Effective concentration required to inhibit cytopathicity of HIV-2(ROD) in MT-4 cells. The class given is functional, cell-based. The settings on record: Homo sapiens. A digest of the protocol: as §1
Series [6] has as its system MT4. Briefly: Evaluated for the ability to inhibit cytopathicity of HIV-1(IIIB) in MT-4 cells. Type of series: functional, cell-based. The following applies: Homo sapiens. In a few lines:
as §1

In series [7] the test system is MT4. The series can be described thus: Effective concentration required to inhibit cytopathicity of HIV-1(IIIB) in MT-4 cells; Not active. Type of series: functional, cell-based, Homo sapiens. In a few lines:
as §1

A value given as a limit tells only on which side of the number the result lay.

Usually half-life stands for how long it takes for the measured level to halve. High values mean slow loss, low ones fast loss. As a reminder, the EC50 is the concentration at which the effect is half-maximal. High values mean lower potency in that assay, low ones higher potency in that assay. Broadly, the CC50 is the concentration that lowers cell viability or growth by half. The compound `COC(=O)CCCC=C(c1cc(C)c(OC)c(C(=O)OC)c1)c1cc(C)c(OC)c(C(=O)OC)c1` displayed a half-life in series [1] of 42.9 min. The EC50 was 1 µM in series [2] and “Not Active” in series [3]. In the series on MT4 [4], this compound had a CC50 of 6.1 µM.
`CCOc1c(C)cc(C(=CCCCC(=O)OC)c2cc(C)c(OCC)c(C(=O)OC)c2)cc1C(=O)OC`: the half-life in series [1] was determined as 9 min. In addition, the concentration giving a half-maximal response (EC50) in series [2] is 3.7 µM; in series [3] it was “Not Active”. In addition, the CC50 in the series with MT4 [4] was found to be 73 µM.
For `C=CCCCC=C(c1cc(Cl)c(OC)c(C(=O)OC)c1)c1cc(Cl)c(OC)c(C(=O)OC)c1`, the half-life in series [1] was found to be 39.3 min. In addition, the EC50 turned out to be 3.7 µM in series [2] and 26.4 µM in the series on MT4 [5]. In addition, in the series on MT4 [4], the CC50 is above 253 µM.
For `COCCCCC=C(c1cc(Br)c(OC)c(C(=O)OC)c1)c1cc(Br)c(OC)c(C(=O)OC)c1`, the half-life in series [1] turned out to be 35.1 min. In addition, the EC50 result is “Not Active” in series [3] and 2.8 µM in the series with MT4 [6]. This compound also displayed a CC50 in the series on MT4 [4] of 28.6 µM.
In turn, `C#CCCCC=C(c1cc(Br)c(OC)c(C(=O)OC)c1)c1cc(Br)c(OC)c(C(=O)OC)c1` gave a half-life in series [1] of 18.9 min. In addition, the results for the EC50 in series [2] and in series [3] were 0.7 µM and “Not Active”, respectively. In the series with MT4 [4], this compound returned a CC50 of 57.8 µM.
As to `COC(=O)CCC/C=C(\c1ccc(OC)c(OC)c1)c1cc(Cl)c(OC)c(C(=O)OC)c1`, the EC50 result (with MT4 [7]; in series [3]) was “Not Active” each time. The compound also returned a CC50 in the series on MT4 [4] of 8.7 µM.
In series [1], `CCCOC(=O)CCCC=C(c1cc(C)c(OC)c(C(=O)OC)c1)c1cc(C)c(OC)c(C(=O)OC)c1` showed a half-life of 5.2 min. For the same compound, the EC50 is 3.5 µM in series [2] and “Not Active” in series [3]. The compound also yielded a CC50 with MT4 [4] of 93.4 µM.
As for `CCCOc1c(C)cc(C(=CCCCC(=O)OC)c2cc(C)c(OCCC)c(C(=O)OC)c2)cc1C(=O)OC`, the EC50 result (in the series on MT4 [7]; in series [3]) was “Not Active” in each case. Also, the CC50 in the series on MT4 [4] was above 231 µM.
Regarding `COC(=O)CCCC=C(c1cc(Br)c(OC)c(C(=O)OC)c1)c1cc(Br)c(OC)c(C(=O)OC)c1`, the half-life in series [1] is 6.2 min. Also, the EC50 in series [2] was 0.3 µM; in series [3], “Not Active”. The compound also yielded a CC50 in the series with MT4 [4] of 91 µM.
For the compound `COC(=O)CCC/C=C(/c1ccc(OC)c(OC)c1)c1cc(C)c(OC)c(C(=O)OC)c1`, the half-life in series [1] amounted to 19.2 min. Moreover, the EC50 entry (with MT4 [7]; in series [3]) was “Not Active” throughout. In the series on MT4 [4], the 50% cytotoxic concentration (CC50) was 0.25 µM.
As for `COc1c(Cl)cc(C(=CCCCCO)c2cc(Cl)c(OC)c(CO)c2)cc1CO`, the EC50 result (with MT4 [7]; in series [3]) was “Not Active” in each case. Further, the CC50 in the series with MT4 [4] was found to be 30.7 µM.
For `COC(=O)CCC/C=C(\c1cc(C)c(OC)c(C(=O)OC)c1)c1cc(Cl)c(OC)c(C(=O)OC)c1`, in series [1], the half-life was found to be 9 min. The EC50 is 0.8 µM in series [2] and “Not Active” in series [3]. Moreover, the CC50 in the series with MT4 [4] amounted to 19.1 µM.
In the same order, the values of `COC(=O)c1cc(C(=CCCCC(=O)OC(C)C)c2cc(C)c(OC)c(C(=O)OC)c2)cc(C)c1OC` are 1.7 min, 3.5 µM, “Not Active” and 59.5 µM.
On to `COC(=O)CCCC=C(c1ccc(OC)cc1OC)c1ccc(OC)cc1OC`, for which the half-life in series [1] was determined as 2.6 min. For the same compound, the EC50 result (with MT4 [7]; in series [3]) was “Not Active” each time. It took 5.9 µM to reach half-maximal cytotoxicity in the series with MT4 [4] (CC50).
In series [1], `COC(=O)CCCC=C(c1cc(C#N)c(OC)c(C(=O)OC)c1)c1cc(C#N)c(OC)c(C(=O)OC)c1` came in with a half-life of 12.4 min. Besides, the values for the EC50 in series [2] and in series [3] were 0.8 µM and “Not Active”, respectively. Moreover, the CC50 with MT4 [4] was above 247 µM.
In turn, `CCCOC(=O)CCCC=C(c1cc(Cl)c(OC)c(C(=O)OC)c1)c1cc(Cl)c(OC)c(C(=O)OC)c1` returned a half-life in series [1] of 7.4 min. Further, the figures for the EC50 in series [2] and in series [3] were 3.1 µM and “Not Active”, respectively. For the same compound, it took 159 µM to reach half-maximal cytotoxicity with MT4 [4] (CC50).
The matching figures for `C#CCCCC=C(c1cc(Cl)c(OC)c(C(=O)OC)c1)c1cc(Cl)c(OC)c(C(=O)OC)c1`: 20.6 min, 1.1 µM, “Not Active” and 143 µM.
For `COC(=O)CCCC(CCCC(=O)OC)=C(c1cc(Br)c(OC)c(C(=O)OC)c1)c1cc(Br)c(OC)c(C(=O)OC)c1`, the EC50 entry (in the series with MT4 [7]; in series [3]) was “Not Active” throughout. The same compound registered a CC50 with MT4 [4] of 78.1 µM.
In turn, `COC(=O)CCCC=C(c1cc(Cl)c(OC)c(C(=O)SC)c1)c1cc(Cl)c(OC)c(C(=O)SC)c1` showed a half-life in series [1] of 55.3 min. Besides, the EC50 in series [2] is 1.8 µM; in series [3] it was “Not Active”. Also, the half-maximal cytotoxic concentration (CC50) with MT4 [4] is above 224 µM.
`CCOC(=O)c1cc(C(=CCCCC(=O)OC)c2cc(C)c(OCC)c(C(=O)OCC)c2)cc(C)c1OCC` registered a half-life in series [1] of 37.7 min. Further, the values for the EC50 in series [2] and in series [3] were 14.1 µM and “Not Active”, respectively. The CC50 in the series on MT4 [4] was above 231 µM.
In the same order, the values of `C=CCCCC=C(c1cc(Br)c(OC)c(C(=O)OC)c1)c1cc(Br)c(OC)c(C(=O)OC)c1` are 58.5 min, 3 µM, “Not Active” and 62.3 µM.
Compound `COC(=O)c1cc(C(=CCCCc2ccccc2)c2cc(Cl)c(OC)c(C(=O)OC)c2)cc(Cl)c1OC` returned a half-life in series [1] of 76.6 min. In addition, the EC50 worked out at 13.2 µM in series [2] and 113 µM with MT4 [5]. Besides, the CC50 in the series with MT4 [4] was above 230 µM.
The compound `COC(=O)CCCC=C(c1ccc(OC)c(OC)c1)c1ccc(OC)c(OC)c1` yielded a half-life in series [1] of 0.9 min. For the same compound, the EC50 entry (with MT4 [7]; in series [3]) was “Not Active” each time. The compound further gave a CC50 in the series on MT4 [4] of 7.4 µM.
In series [1], `COC(=O)CCCC=C(c1cc(Cl)c(OC)c(C(=O)OC)c1)c1cc(Cl)c(OC)c(C(=O)OC)c1` gave a half-life of 5.8 min. Moreover, the 50% effective concentration (EC50) in series [2] was found to be 0.6 µM; with MT4 [5], 25 µM. For the same compound, the midpoint of cytotoxicity with MT4 [4], the CC50, lay at 160 µM.
In the case of `CCCCCC=C(c1cc(Cl)c(OC)c(C(=S)OC)c1)c1cc(Cl)c(OC)c(C(=S)OC)c1`, the 50% effective concentration (EC50) result (with MT4 [7]; in series [3]) was “Not Active” each time. This compound returned a CC50 with MT4 [4] of 181 µM.
Consider `COC(=S)CCCC=C(c1cc(Cl)c(OC)c(C(=S)OC)c1)c1cc(Cl)c(OC)c(C(=S)OC)c1`, for which the EC50 in series [2] is 35.4 µM; in series [3], “Not Active”. The CC50 with MT4 [4] was above 218 µM.
Turning to `CCCCCC=C(c1cc(Cl)c(OC)c(C(C)=O)c1)c1cc(Cl)c(OC)c(C(C)=O)c1`, the EC50 entry (in the series on MT4 [7]; in series [3]) was “Not Active” throughout. This compound also yielded a CC50 with MT4 [4] of 47.1 µM.
The compound `COC(=O)c1cc(C(=CCCCc2ccccc2)c2cc(Br)c(OC)c(C(=O)OC)c2)cc(Br)c1OC` showed a half-life in series [1] of 55 min. The values for the EC50 (in series [2]; in the series on MT4 [5]) were 2.6 µM and 29.3 µM, respectively. For the same compound, in the series on MT4 [4], the CC50 is above 198 µM.
`COC(=O)c1cc(C(=CCCCC(=O)OC(C)C)c2cc(Br)c(OC)c(C(=O)OC)c2)cc(Br)c1OC`: the half-life in series [1] came out at 5.7 min. Moreover, the EC50 is 2.7 µM in series [2] and “Not Active” in series [3]. This compound displayed a CC50 with MT4 [4] of 35.3 µM.
In series [1], `CCCOC(=O)CCCC=C(c1cc(Br)c(OC)c(C(=O)OC)c1)c1cc(Br)c(OC)c(C(=O)OC)c1` had a half-life of 3.4 min. Moreover, the figures for the EC50 in series [2] and in series [3] were 2.2 µM and “Not Active”, respectively. In the series with MT4 [4], half-maximal cytotoxicity (CC50) was put at 114 µM.
Regarding `COCCCCC=C(c1cc(Cl)c(OC)c(COC)c1)c1cc(Cl)c(OC)c(COC)c1`, the EC50 entry (in the series on MT4 [7]; in series [3]) was “Not Active” in each case. Moreover, the cytotoxic concentration (CC50) in the series with MT4 [4] amounted to 34 µM.
Consider `CCCOC(=O)c1cc(C(=CCCCC(=O)OC)c2cc(C)c(OCCC)c(C(=O)OCCC)c2)cc(C)c1OCCC`, for which the EC50 entry (with MT4 [7]; in series [3]) was “Not Active” in each case. In addition, in the series with MT4 [4], the CC50 was above 209 µM.
